This sample holds only a part of the variants without activity.
B1: tRNA (parent)
chain: GUUCCGUUGGCGUAAUGGUAACGCGUCUCCCUCCUAAGGAGAAGACUGCGGGUUCGAGUCCCGUACGGAACG

Variants of: B1
Assay: yeast fitness relative to wild type (ratio to wild type); higher = fitter; tRNA-Arg(CCU), competitive growth, 37 C, YPD
Procedure, shortened: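 A pool of Saccharomyces cerevisiae strains, each with a tRNA-Arg(CCU) gene variant at the native genomic locus, was competed in YPD at 37°C for 24 hours across six parallel replicates. The variants had been chemically synthesised at a 3% per-site mutation rate over 69 sites, and gene amplicons before and after competition were read by 100-nucleotide paired-end sequencing. Darwinian fitness relative to wild type rested on changes in genotype frequencies. Genotypes required ≥ 100 starting reads, and estimates < 0.5 were set to 0.5.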

Variant | yeast fitness
GUUCCGUUGGCGUAAUGGUAACGCGUCUCCCUCUUGAGGAGAAGACUGUGGGUUGGUGUCCCGUACAGAACG | ≤ 0.5
GUUCCGUUGGCGUAAUGGUAACGCGUCUCCCUCGUAAGGAGAAGACUGCGGGUUUGAAUCCCGUACGGAACG | ≤ 0.5
GUUCCGUUGGCGUAAUGGUAACGCGUCUCCCUCUUGAGGAGAAGUCUGCGGGUUCGAGUCCCGAACGGAACG | ≤ 0.5
GUUCCGUUGGCGUAAUGGUAACGCGUCUCCCUCGUAAGGAGAAGACUGCGGGUUCGAGUCCCAUACGGAACG | 0.633
GUUCCGUUGGCGUAAUGGUAACGCGUCUCCCUCGUAAGGAGAAGACUGCGGGUUGGAGCUCCGUACUGAACG | 0.555
GUUCCGUUGGCGUAAUGGUAACGCGUCUCCCUCUUAUGGAGAAGACUGCGGGUUCGAGUCCCGUACGGAACG | 0.535
GUUCCGUUGGCGUAAUGGUAACGCGUCUCCCUCGUAAGGAGAAGACUGGGGGUUCGAGUCCCGUACGGAACG | 0.657
GUUCCGUUGGCGUAAUGGUAACGCGUCUCCCUCUUGAGGUGAAGACUGCGGGUUCGAGUCCCGUACGGAACG | ≤ 0.5
GUUCCGUUGGCGUAAUGGUAACGCGUCUCCCUCGUAAGGAGAAGAUUGUGGGUUCGAGUCCCGUACGGAACG | ≤ 0.5
GUUCCGUUGGCGUAAUGGUAACGCGUCUCCCUCUUACGGAGAAGACUGCGGGUUCGAGUCCCAUACGGAACG | ≤ 0.5
GUUCCGUUGGCGUAAUGGUAACGCGUCUCCCUCGUAAGGAGAAGACUGGGGGUUCGAGUCUCGUACGGGACG | 0.567
GUUCCGUUGGCGUAAUGGUAACGCGUCUCCCUCGUAAGGAGAAGACCGCGGGUUCGAGUCCCGUACGGAACG | 0.599
GUUCCGUUGGCGUAAUGGUAACGCGUCUCCCUCGUAAAGAGAAGACUGCGGGUUCGGGUCCCGUACGGAACG | 0.539
GUUCCGUUGGCGUAAUGGUAACGCGUCUCCCUCGUAAGGAGAAGAUUGCGGGUUCGAGUCCCGUACGGAACG | 0.616
GUUCCGUUGGCGUAAUGGUAACGCGUCUCCCUCGUAAGAAGAAGACUGCGGGUUCGAGUCCCGUACGGACCG | ≤ 0.5
GUUCCGUUGGCGUAAUGGUAACGCGUCUCCCUCGUAACGAGAAGACCGCGGGUUCGAGUCCGGUACGGCACG | ≤ 0.5
GUUCCGUUGGCGUAAUGGUAACGCGUCUCCCUCGUAAGGAGAAGACUGCGGGUUCGAGUCCAGUACGGAACG | 0.64
GUUCCGUUGGCGUAAUGGUAACGCGUCUCCCUCGUAAGGAGAAGACUGCGGGUUCGAGUCCUGUACGGAACG | 0.639
GUUCCGUUGGCGUAAUGGUAACGCGUCUCCCUCGUAAGGAGAAGACUGCGGGUUCGAGUUCCGUACGGAACG | 0.536

Variant | yeast fitness
GUUCCGUUGGCGUAAUGGUAACGCGUCUCCCUCGUAAGGAGAAGACUGCGGGUUCGACUCCCGUUCGGAACG | ≤ 0.5
GUUCCGUUGGCGUAAUGGUAACGCGUCUCCCUCGUAAGGAGAAGACUACGGGUUCGAGUCCCGUACGGAUCG | 0.584
GUUCCGUUGGCGUAAUGGUAACGCGUCUCCCUCGUAAGGAGAAGACUGCGGAUUCGAGUCCCGUACGGCACG | 0.645
GUUCCGUUGGCGUAAUGGUAACGCGUCUCCCUCGUAAGGAGAAGACUGCGGGUUCGAGUCACGUACGGAACG | 0.613
GUUCCGUUGGCGUAAUGGUAACGCGUCUCCCUCGUAAGGAGAAGACUGCCGGUUGGAGUACCGUACGGAACG | 0.715
GUUCCGUUGGCGUAAUGGUAACGCGUCUCCCUCUUGAGGAGAAGACUGCGGGUUCGAGUCCCGUAAGGAACG | ≤ 0.5
GUUCCGUUGGCGUAAUGGUAACGCGUCUCCCUCGUAAGGAGAACACUGCGGGUUCGAGUCCCGUAAGGAACG | 0.595
GUUCCGUUGGCGUAAUGGUAACGCGUCUCCCUCGUAAGGAGAAGACUACGGGUUCGAGUCCCGUACGGAACG | 0.662
GUUCCGUUGGCGUAAUGGUAACGCGUCUCCCUCGUAAGCAGAAGACUGCGGGGUCAAGUCCCGUACGGAACG | ≤ 0.5
GUUCCGUUGGCGUAAUGGUAACGCGUCUCCCUCGUAAGUAGAAGACGGCGGGUUCGAGUCCCGUACGGAACG | ≤ 0.5
GUUCCGUUGGCGUAAUGGUAACGCGUCUCCCUCGUAAGGAGAAGACUGCGGGUUAGAGUCCCGUAUGGAACG | ≤ 0.5
GUUCCGUUGGCGUAAUGGUAACGCGUCUCCCUCUUAAGGAGAAGACUGCGGGUUCGAGUCCCGUACGGAACG | 0.707
GUUCCGUUGGCGUAAUGGUAACGCGUCUCCCUCGUAAGGAGAAUACUGGGGGUUCGAGUCUCGUACGGGACG | ≤ 0.5
GUUCCGUUGGCGUAAUGGUAACGCGUCUCCCUCGUAAGGAGAAGACUCCGGGUUCGAGUCCUGUAGGGAACG | ≤ 0.5
GUUCCGUUGGCGUAAUGGUAACGCGUCUCCCUCUUGAGGAGAAGACUGCGGGUUCGAGUCCCGUACGGAACG | 0.696
GUUCCGUUGGCGUAAUGGUAACGCGUCUCCCUCUUCAGGAGAAGACUGCGGGUUCGAGUCCCGUACGGAACG | 0.554
GUUCCGUUGGCGUAAUGGUAACGCGUCUCCCUCGUAAGGAGAAGACUGCAGGUUCGAGACCCGUACGGAACG | ≤ 0.5
GUUCCGUUGGCGUAAUGGUAACGCGUCUCCCUCGUAAGGAGAAGACUGCCGGUUCGAGUCCCGUACGGUACG | ≤ 0.5
GUUCCGUUGGCGUAAUGGUAACGCGUCUCCCUCUUAGGGAGAAGACUGCGGGUUCGAGUCCAGUACGGAACG | ≤ 0.5

From the RNAGym collection of RNA variant scans (doi:10.1126/science.aae0568)
